Experimental data as given in ChEMBL document CHEMBL4152211, “Discovery of novel Methylsulfonyl phenyl derivatives as potent human Cyclooxygenase-2 inhibitors with effective anticonvulsant action: Design, synthesis, in-silico, in-vitro and in-vivo evaluation” (Eur J Med Chem, 2018).
Active and inactive are the calls of the source. The rule behind the calls is not given here.

Legend:
Rattus norvegicus [1] = assay: Toxicity in Wistar rat assessed as hemoglobin level at 200 mg/kg, po for 14 days (reference value: 12.87 +/- 0.6 g/dl); assay type: organism-based; conditions: in vivo, 336 h
Rattus norvegicus [2] = assay: Toxicity in Wistar rat assessed as monocyte level at 200 mg/kg, po for 14 days (reference value: 2.67 +/- 0.58%); assay type: organism-based; conditions: in vivo, 336 h
Rattus norvegicus [3] = assay: Toxicity in Wistar rat assessed as effect on alkaline phosphatase level at 200 mg/kg, po for 14 days; assay type: organism-based; conditions: in vivo, 336 h
How it was run: (§1)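 Normal Wistar rats are given 200 mg/kg orally for 14 days, with vehicle-treated controls. Serum liver markers (SGOT, SGPT, ALP, total protein, total bilirubin) and renal markers (urea, creatinine, uric acid) are then measured, mean ± S.D.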

[4] = biological target: T1, Prostaglandin G/H synthase 1 (Ovis aries) (UniProt P05979); assay: Inhibition of ovine COX1 at 10 uM using arachidonic acid as substrate preincubated for 5 mins followed by substrate addition and measured after 2 mins by ADPH probe-based fluorescence assay relative to control
T1 sequence (whole entry): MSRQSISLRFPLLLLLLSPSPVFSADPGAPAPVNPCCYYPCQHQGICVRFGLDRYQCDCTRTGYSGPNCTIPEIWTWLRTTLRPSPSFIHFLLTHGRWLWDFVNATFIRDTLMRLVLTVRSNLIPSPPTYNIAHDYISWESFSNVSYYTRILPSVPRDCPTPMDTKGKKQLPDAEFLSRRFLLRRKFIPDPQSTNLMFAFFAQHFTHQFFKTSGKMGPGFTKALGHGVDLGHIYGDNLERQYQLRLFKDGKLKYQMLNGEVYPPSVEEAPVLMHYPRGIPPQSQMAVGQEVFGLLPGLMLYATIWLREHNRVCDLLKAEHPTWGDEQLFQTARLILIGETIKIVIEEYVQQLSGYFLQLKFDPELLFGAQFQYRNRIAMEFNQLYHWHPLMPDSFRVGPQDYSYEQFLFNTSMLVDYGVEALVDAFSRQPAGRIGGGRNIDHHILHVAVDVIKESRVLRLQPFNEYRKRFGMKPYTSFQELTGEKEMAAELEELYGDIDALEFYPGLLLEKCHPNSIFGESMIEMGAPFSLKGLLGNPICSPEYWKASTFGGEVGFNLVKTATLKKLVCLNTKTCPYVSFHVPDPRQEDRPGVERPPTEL
How it was run: (§2)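 Kit assay in 100 mM Tris-HCl pH 8.0. Enzyme, heme and inhibitor (DMSO stocks) are incubated 5 min at room temperature. ADPH is added, then arachidonic acid starts the reaction. After 2 min, fluorescence is read at ex 535/em 590 nm. Percent inhibition is taken versus the 100% activity well, background wells included. IC50 is derived from percentage inhibition, mean of three independent experiments.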

Rattus norvegicus [5] = assay: Toxicity in Wistar rat assessed as effect on total bilirubin level at 200 mg/kg, po for 14 days; assay type: organism-based; conditions: in vivo, 336 h; how it was run: as §1
Rattus norvegicus [6] = assay: Anxiolytic activity in ip dosed PTZ-kindled Wistar rat assessed as time spent in dark zone by light-dark test (reference value: 96.9 +/- 1.25%); assay type: functional
Rattus norvegicus [7] = assay: Toxicity in Wistar rat assessed as effect on creatinine level at 200 mg/kg, po for 14 days; assay type: organism-based; conditions: in vivo, 336 h; how it was run: as §1
Rattus norvegicus [8] = assay: Cognitive enhancing effect in ip dosed PTZ-kindled rat assessed as decrease in ratio of second interaction trial to first interaction time by social recognition test (reference value: 0.928 +/- 0.234); assay type: functional
Rattus norvegicus [9] = assay: Toxicity in Wistar rat assessed as effect on potassium level at 200 mg/kg, po for 14 days; assay type: organism-based; conditions: in vivo, 336 h
[10] = biological target: T2, Prostaglandin G/H synthase 2 (Homo sapiens, UniProt P35354); assay: Inhibition of human recombinant COX2 using arachidonic acid as substrate preincubated for 5 mins followed by substrate addition and measured after 2 mins by ADPH probe-based fluorescence assay; how it was run: as §2
T2 sequence (P35354 whole entry): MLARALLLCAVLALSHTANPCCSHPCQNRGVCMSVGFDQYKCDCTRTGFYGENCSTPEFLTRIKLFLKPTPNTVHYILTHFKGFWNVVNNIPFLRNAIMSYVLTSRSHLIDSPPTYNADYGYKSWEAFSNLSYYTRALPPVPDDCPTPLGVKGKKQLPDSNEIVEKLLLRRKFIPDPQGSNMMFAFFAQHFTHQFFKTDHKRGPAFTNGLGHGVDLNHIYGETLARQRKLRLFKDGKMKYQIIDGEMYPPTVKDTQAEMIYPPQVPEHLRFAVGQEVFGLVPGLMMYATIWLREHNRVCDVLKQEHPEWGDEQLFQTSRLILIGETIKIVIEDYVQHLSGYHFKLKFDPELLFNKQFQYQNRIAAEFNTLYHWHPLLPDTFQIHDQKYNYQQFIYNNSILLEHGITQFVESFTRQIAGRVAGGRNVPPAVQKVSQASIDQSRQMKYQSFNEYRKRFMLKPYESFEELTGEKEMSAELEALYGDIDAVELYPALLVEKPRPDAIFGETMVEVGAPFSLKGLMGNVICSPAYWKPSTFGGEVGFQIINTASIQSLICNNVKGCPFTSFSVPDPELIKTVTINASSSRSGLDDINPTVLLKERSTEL

Rattus norvegicus [11] = assay: Toxicity in Wistar rat assessed as effect on chloride level at 200 mg/kg, po for 14 days; assay type: organism-based; conditions: in vivo, 336 h
Rattus norvegicus [12] = assay: Toxicity in Wistar rat assessed as effect on uric acid level at 200 mg/kg, po for 14 days; assay type: organism-based; conditions: in vivo, 336 h; how it was run: as §1
Rattus norvegicus [13] = assay: Toxicity in Wistar rat assessed as effect on SGPT level at 200 mg/kg, po for 14 days; assay type: organism-based; conditions: in vivo, 336 h; how it was run: as §1
Mus musculus [14] = assay: Anticonvulsant activity in Swiss albino mouse assessed as protection against subcutaneous pentylenetetrazole-induced seizures at 30 mg/kg, ip administered 4 hrs prior to PTZ challenge and measured after 30 mins; assay type: functional
How it was run: (§3)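 Male Swiss Albino mice (25–30 g), 6 per group, dosed i.p. with drugs in sterile saline, then challenged with PTZ 85 mg/kg s.c. (CD97), given at 10 ml/kg, 0.5 h or 4 h later. Each animal is observed singly for seizures. Protection is scored as protected/total animals.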

Mus musculus [15] = assay: Anticonvulsant activity in Swiss albino mouse assessed as protection against subcutaneous pentylenetetrazole-induced seizures at 30 mg/kg, ip administered 0.5 hrs prior to PTZ challenge and measured after 30 mins; assay type: functional; how it was run: as §3
Mus musculus [16] = assay: Anticonvulsant activity in Swiss albino mouse assessed as protection against subcutaneous pentylenetetrazole-induced seizures at 5 mg/kg, ip administered 2 hrs prior to PTZ challenge and measured after 30 mins; assay type: functional; conditions: in the assay text read “30 mg/kg” for “5 mg/kg”
How it was run: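 Mice get a single i.p. dose, then PTZ 85 mg/kg s.c. at 0.5, 1, 2, 3, 4 or 6 h after dosing. Seizure protection is recorded at each interval as percentage of six Swiss Albino mice protected.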

With `Cc1ccc(NC(=S)NNC(=O)Nc2ccc(S(C)(=O)=O)cc2)cc1` the Activity (Rattus norvegicus [1]) was 14.15 g/dL, the Activity (Rattus norvegicus [2]) was 2.5% and the Activity (Rattus norvegicus [3]) was “Non-Toxic”. For the same compound, the inhibition [4] was “inactive”, the Activity (Rattus norvegicus [5]) was “Non-Toxic” and the Activity (Rattus norvegicus [6]) was 86.6%. For the same compound, the Activity (Rattus norvegicus [7]) was “Non-Toxic”, the Ratio (Rattus norvegicus [8]) was 0.561 and the Activity (Rattus norvegicus [9]) was “Non-Toxic”. The IC50 [10] was 2150 nM, the Activity (Rattus norvegicus [11]) was “Non-Toxic” and the Activity (Rattus norvegicus [12]) was “Non-Toxic”. For the same compound, the Activity (Rattus norvegicus [13]) was “Non-Toxic”, the Activity (Mus musculus [14]) was 83% and the Activity (Mus musculus [15]) was 83%. For the same compound, the Activity (Mus musculus [16]) was 67%.
